Measured values as given in ChEMBL document CHEMBL1649127, “In vivo and in vitro efficacy of amodiaquine monotherapy for treatment of infection by chloroquine-resistant Plasmodium vivax” (Antimicrob Agents Chemother, 2009).

Experiments:
Plasmodium vivax [1] = assay: Antimalarial activity against chloroquine-resistant Plasmodium vivax infected in human assessed as clearance of peripheral parasitemia at total dose of 30 mg/kg administered as three daily doses measured within 24 hrs post dose; assay type: functional
How it was run: (§1)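 Oral amodiaquine 30 mg base/kg total, given as three daily doses. For children, the tablet was crushed and given as a suspension in water. Primaquine […] for 14 days was withheld until day 28 if there was no G6PD deficiency.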

Homo sapiens [2] = assay: Toxicity in patient infected with chloroquine-resistant Plasmodium vivax assessed as occurrence of vomiting at total dose of 30 mg/kg administered as three daily doses measured […]; assay type: organism-based; parameters: dose 30 mg/kg; conditions: in vivo
How it was run: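 Three daily oral doses of amodiaquine, 30 mg base/kg total, were given under observation for 60 min. Patients who vomited were withdrawn and retreated with oral quinine. Children received crushed tablet suspended in water.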

Homo sapiens [3] = assay: Toxicity in patient infected with chloroquine-resistant Plasmodium vivax assessed as occurrence of anemia at total dose of 30 mg/kg administered as three daily doses measured 7 days post dose; assay type: organism-based; parameters: dose 30 mg/kg; conditions: in vivo, 168 h
How it was run: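 Patients received oral amodiaquine 30 mg base/kg split over three daily doses, with 60-min observation after each dose. Children were given crushed tablet in water. Anemia was defined as hemoglobin <10 g/dl. Primaquine was deferred to day 28.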

Plasmodium vivax [4] = assay: Antimalarial activity against chloroquine-resistant Plasmodium vivax by Giemsa staining; assay type: functional, organism-based
How it was run: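 Ex vivo P. vivax isolates came from clinic outpatients with parasitemia >5,000 μl−1 and were tested with a modified WHO microtest. Incubation ran until the drug-free control reached ≥40% schizonts. Giemsa-stained thick smears from each well were read for schizonts per 200 asexual parasites and normalized to control. IC50 was derived by nonlinear regression.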

Homo sapiens [5] = assay: Toxicity in human infected with chloroquine-Resistant Plasmodium vivax assessed as occurrence of nausea at total dose of 30 mg/kg administered as three daily doses; assay type: organism-based; parameters: dose 30 mg/kg; conditions: in vivo; how it was run: as §1
Plasmodium vivax [6] = assay: Antimalarial activity against chloroquine-Resistant Plasmodium vivax infected in human assessed as parasite recurrence rate at total dose of 30 mg/kg administered as three daily doses measured on day 28 post dose; assay type: functional; how it was run: as §1
Homo sapiens [7] = assay: Toxicity in patient infected with chloroquine-resistant Plasmodium vivax assessed as occurrence of anemia at total dose of 30 mg/kg administered as three daily doses measured 28 days post dose; conditions: in vivo, 672 h
Plasmodium vivax [8] = assay: Antimalarial activity against chloroquine-resistant Plasmodium vivax infected in human assessed as clearance of peripheral parasitemia at total dose of 30 mg/kg administered as three daily doses measured 48 hrs post dose; assay type: functional; how it was run: as §1

CCN(CC)Cc1cc(Nc2ccnc3cc(Cl)ccc23)ccc1O.Cl
Activity (Plasmodium vivax [1]): 52%
Activity (Homo sapiens [2]): 4.6%
Activity (Homo sapiens [3]): 30%
IC50 (Plasmodium vivax [4]): 11.3 nM
Activity (Homo sapiens [5]): 4.5%
Activity (Plasmodium vivax [6]): 22.8%
Activity (Homo sapiens [7]): Non-toxic
Activity (Plasmodium vivax [8]): 91%

C[C@H]1[C@H](OC(=O)CCC(=O)O)O[C@@H]2O[C@@]3(C)CC[C@H]4[C@H](C)CC[C@@H]1[C@@]24OO3 [ARTESUNATE]
IC50 (Plasmodium vivax [4]): 1.29 nM

CCN(CC)CCCC(C)Nc1ccnc2cc(Cl)ccc12 (stereo not drawn) [CHLOROQUINE]
IC50 (Plasmodium vivax [4]): 52.7 nM

CCCCN(CCCC)CC(O)c1cc(Cl)cc2c1-c1ccc(Cl)cc1/C2=C/c1ccc(Cl)cc1 (stereo not drawn) [LUMEFANTRINE]
IC50 (Plasmodium vivax [4]): 16 nM

OC(c1cc(C(F)(F)F)nc2c(C(F)(F)F)cccc12)C1CCCCN1 (stereo not drawn) [MEFLOQUINE]
IC50 (Plasmodium vivax [4]): 8.2 nM

Clc1ccc2c(N3CCN(CCCN4CCN(c5ccnc6cc(Cl)ccc56)CC4)CC3)ccnc2c1 [PIPERAQUINE]
IC50 (Plasmodium vivax [4]): 17.5 nM
